L major viab: reduces viability of Leishmania major promastigotes. resazurin fluorescence viability. inhibition, % at 10 µM. 200,000 tested, 9% active; in the data active = inhibition above about 50%;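 note: promastigotes grown with compound for 44 hours at 28 °C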
Rad51 HR inh: Rad51 (human) homologous recombination inhibition; Q06609; hRad51 DNA strand exchange, fluorescence dequenching; inhibition, % at 10 µM; 200,000 tested, 0.085% active;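 active = inhibition above 40% at the single screening dose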
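Test system: preformed human Rad51 ssDNA filaments. Compound dosing: single dose, 10 µM final compound. Incubation: filaments 15 min 37 °C, then compound 30 min. Technique: FRET fluorescence dequenching, excitation 485 nm, emission 520 nm. Read-out basis: percent inhibition from fluorescence, normalised to plate control and blank means. Benchmarks: plate controls and plate blanks.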
PMI act satM6P: activators of human phosphomannose isomerase at near-saturating mannose 6-phosphate; coupled PMI enzyme assay, resazurin fluorescence, 20 min; hits give high values; 1 = untreated enzyme, 0 = substrate-free blank; activation factor at 20 µM; 190,000 tested, 0.34% active;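 active = activation factor of 2 or more at 20 µM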
Target sequence (P34949 whole entry, looked up): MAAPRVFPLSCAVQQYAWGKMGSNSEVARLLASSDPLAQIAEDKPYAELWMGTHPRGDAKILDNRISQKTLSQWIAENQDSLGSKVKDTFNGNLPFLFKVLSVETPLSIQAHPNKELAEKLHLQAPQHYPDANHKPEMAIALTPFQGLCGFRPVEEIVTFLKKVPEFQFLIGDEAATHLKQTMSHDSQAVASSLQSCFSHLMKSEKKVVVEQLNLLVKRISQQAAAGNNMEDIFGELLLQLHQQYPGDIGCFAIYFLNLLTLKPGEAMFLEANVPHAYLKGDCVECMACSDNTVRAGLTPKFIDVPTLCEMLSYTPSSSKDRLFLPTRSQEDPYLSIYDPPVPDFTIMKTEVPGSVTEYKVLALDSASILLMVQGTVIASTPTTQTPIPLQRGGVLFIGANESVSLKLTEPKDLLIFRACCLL
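Test system: human phosphomannose isomerase with PGI, G6PDH, diaphorase coupling enzymes / Doses: 20 µM compound, 1% DMSO / Times: enzyme reaction with compound 20 min at room temperature / Measured by: Diaphorase-driven resazurin-to-resorufin fluorescence, excitation 544, emission 590 nm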
WT yeast gro inh: growth inhibition of WT yeast, mitochondrial fusion screen | mitochondrial fusion phenotypic screen, WT strain | inhibition, % at 10 µM | 190,000 tested, 2.1% active; in the data active = inhibition above about 58%; tested in S. cerevisiae
PMI act: activators of human phosphomannose isomerase; P34949; purified human PMI, coupled resazurin fluorescence, 20 min; hits give high values; 1 = vehicle control, 0 substrate-free wells; activation factor at 20 µM; 190,000 tested, 0.005% active;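 active = activation factor of 2 or more at 20 µM, relative to plate controls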
m-calpain inh: calpain II (pig) inhibition; purified calpain II, fluorogenic peptide substrate, 30 min; inhibition, % at 16 µM; 220,000 tested, 0.37% active; AID 1236;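 active = inhibition above about 50%, limit read from the data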
Large screens that a line does not name were inactive. Rows were chosen to be rich in hits. Some 9.8% of all compounds tested hit in one or more screens of this group.

O=C(CN1C(=O)c2ccccc2C1=O)NNC1=NS(=O)(=O)c2ccccc21	L major viab 61
CCOC(=O)Cc1[nH]nc2c1C(c1ccsc1)C(C#N)=C(N)O2 (stereo not drawn)	none
Cc1ccc(C)c(N2CCN(C(=O)Cc3cn(C)c4ccccc34)CC2)c1	WT yeast gro inh 63
CCOc1cc(/C=C2/C(=O)ON=C2C)ccc1OCc1ccccc1F	L major viab 58
C(=C\c1nc(N2CCCCCC2)c2ccccc2n1)/c1ccccc1	L major viab 86
Cc1ccc(NS(=O)(=O)c2cc(C(=O)Nc3cccc([N+](=O)[O-])c3)ccc2C)cc1	L major viab 66.8, WT yeast gro inh 64.2 (no result: Rad51 HR inh)
CCOc1cccc(/C=C/c2cc(C(=O)O)c3ccccc3n2)c1OC	none (no result: L major viab, PMI act satM6P, WT yeast gro inh, PMI act)
Cc1cc(OCC(=O)NCCCN(C)C)cc(C)c1Br	L major viab 100
Cc1cc(NNC(=O)c2cccc(C(F)(F)F)c2)nc2c1c(C)nn2C	none (no result: L major viab, PMI act satM6P, WT yeast gro inh, PMI act)
NNC(=O)c1nc(Cl)c(Cl)c(N)c1Cl	none (no result: L major viab, PMI act satM6P, WT yeast gro inh, PMI act)
Cc1ccc(C2=NN(S(=O)(=O)c3ccccc3)C(c3ccccc3O)C2)cc1 (stereo not drawn)	L major viab 97, WT yeast gro inh 84
COc1ccc(N2CCN(Cc3nc4scc(-c5ccccc5)c4c(=O)[nH]3)CC2)cc1	L major viab 62
CCOc1cc(/C=C(\C#N)C(=O)NCC2CCCO2)ccc1O (stereo not drawn)	L major viab 64
CS(=O)(=O)c1[nH]nc(-c2ccccc2)c1C#N	none (no result: L major viab, PMI act satM6P, WT yeast gro inh, PMI act)
Cc1ccc(NC(=O)C(C)OC(=O)c2ccc(NS(=O)(=O)c3ccc(F)c(F)c3)cc2)cc1 (stereo not drawn)	none (no result: Rad51 HR inh)
Cc1ccc(-c2cc(C(F)F)n3ncc(C(=O)Nc4c(C)nn(Cc5ccccc5Cl)c4C)c3n2)cc1	L major viab 57, WT yeast gro inh 76
C/C(=N\Nc1ccc(F)cc1F)c1ccc(F)cc1	PMI act satM6P 2.4
O=C(C1CC1)N1CCc2sccc2C1c1ccc(Cl)cc1 (stereo not drawn)	none (no result: L major viab, PMI act satM6P, WT yeast gro inh, PMI act)
CC(=O)c1ccc(NC(=S)NCCCN2CCOCC2)cc1	none
COc1ccc(/C(N)=N/OC(=O)c2cccc([N+](=O)[O-])c2)cc1	none
O=C(c1ccc2c(c1)OCO2)N(Cc1cccs1)C1(C(=O)NC2CCCCC2)CCCCC1	WT yeast gro inh 62.1
Cc1c(O)ccc2c(O)c(NC(=O)c3ccc4c(c3)CCC(C)(C)O4)c(=O)oc12	none (no result: L major viab, PMI act satM6P, WT yeast gro inh, PMI act)
COc1ccc(Nc2c(-c3ccc(OC)cc3)nc3cnccn23)cc1	none
CCCCNC(=O)CCC(=O)Nc1ccc2nc(N3CCN(C)CC3)cc(C)c2c1	none
C/C(CCC(C)C)=N\NC(=S)NCc1ccccc1	WT yeast gro inh 60
Cc1ccc(C)c(N2CCN(C(=O)c3csc4ccccc34)CC2)c1	WT yeast gro inh 74
COc1ccc(N2CCN(Cc3nc4scc(-c5cccs5)c4c(=O)[nH]3)CC2)cc1	none
COCC(=O)Nc1c(C(=O)Nc2cccc(OC)c2)oc2ccccc12	none
Cc1ccc(NC(=O)CCNC(=O)c2ccco2)cc1	none (no result: Rad51 HR inh)
COc1ccc(OC)c(N=C2C(=O)Nc3ccccc32)c1	none
COc1ccc(NC(=O)CCNS(=O)(=O)c2ccc3c(c2)c(=O)n(C)c(=O)n3C)c(OC)c1	none (no result: Rad51 HR inh)
CC(=O)Nc1ccc(N(C(=O)CNC(=O)c2ccco2)C(C(=O)NCc2ccco2)c2ccccc2F)cc1 (stereo not drawn)	none
CCCCCCCC(=O)N/N=C(/C)c1c(O)cc(C)oc1=O	none
O=C(CSCC(=O)N1CCCCC1)Nc1nc(-c2ccccc2)c(-c2ccccc2)s1	WT yeast gro inh 60
CC(=O)c1cccc(NC(=O)N2CCC(NC(=O)C34CC5CC(CC(C5)C3)C4)CC2)c1	L major viab 55
COc1ccc(CCN(C)C(=O)C2CCN(Cc3cccc(OC)c3OC)CC2)cc1OC	none
CCOc1ccccc1OCCC(=O)Nc1ccc(F)c(Cl)c1	none
CCc1nc(Sc2nnnn2-c2ccccc2)c2c3c(sc2n1)CCCC3	L major viab 98
CN1CCN(CCCCC(=O)c2ccccc2)CC1	none (no result: Rad51 HR inh)
Oc1cc(NCc2cccnc2)ccc1-c1nc2ccccc2o1	L major viab 99
COc1ccc(-n2c(Cc3cccn3C)nnc2SCC(=O)N2CCCc3ccccc32)cc1	L major viab 63
O=C(NCCc1c[nH]c2ccccc12)C1CCN(c2nnc(N3CCCC3=O)s2)CC1	L major viab 84
CC(c1nnnn1C1CCCCC1)N(Cc1ccccc1)Cc1cccnc1 (stereo not drawn)	L major viab 92.3
COC(=O)C(=C/C(C)=C/c1cccnc1)C(=O)OC	L major viab 71
O=C(N/N=C\c1ccc(Cl)cc1)c1sccc1-n1cccc1	none
O=C(/C=C/c1cccc2ccccc12)N1CCOCC1	none (no result: L major viab, PMI act satM6P, WT yeast gro inh, PMI act)
CCOc1cc2c(cc1OCC)C(c1ccc(OC)cc1)N(c1ccccc1)C(=O)C2 (stereo not drawn)	none
CCN(Cc1ccccc1)C(c1ccccn1)c1nnnn1C1CCCCC1 (stereo not drawn)	none
COc1ccc(OC)c(S(=O)(=O)Nc2ccc3c(c2)C(=O)OC3)c1	none (no result: L major viab, Rad51 HR inh, PMI act satM6P, WT yeast gro inh, PMI act)
CCN(CC)c1ccc(NC(=O)CSc2nc3ccccc3c(=O)n2-c2cc(S(=O)(=O)N(C)C)ccc2C)cc1	L major viab 99
COc1ccc(C(=O)Nc2nc3ccccc3s2)cc1OC	L major viab 69, WT yeast gro inh 68 (no result: PMI act satM6P, PMI act)
Cc1cccc(C(C)(C)C)c1OCCN1CCCC1	none
CC(=O)Nc1ccc(C(=O)n2cnc3cc(C)c(C)cc32)cc1	none
CC(NS(=O)(=O)c1ccc(OCC(=O)Nc2cccc([N+](=O)[O-])c2)cc1)c1ccccc1 (stereo not drawn)	none
CCCC1(C)Nc2ccccc2-c2nc3ccccc3n21 (stereo not drawn)	L major viab 85.4
Cc1ccccc1-n1c(SCC(=O)N2CCC(C(=O)O)CC2)nnc1-c1ccncc1	none
COc1ccc(S(=O)(=O)N(CCc2ccccc2)CC(=O)O)cc1C	none
O=C(NCCCN1CCOCC1)C(=O)N/N=C/c1ccc2c(c1)OCO2	none
O=C(NCc1ccncc1)c1nc(-c2cccs2)no1	none
CC(Oc1ccccc1)C(=O)N/N=C/c1ccccn1 (stereo not drawn)	none
O=C(NCCCn1ccnc1)C(=O)Nc1ccccc1	none
c1ccc2c(N3CCCCC3)nc(N3CCCCC3)nc2c1	L major viab 68 (no result: Rad51 HR inh)
O=C(Nc1cccc(Cl)c1)Nc1nnc(-c2ccncc2)s1	L major viab 64.7
CCNc1nc(Oc2ccc(Cl)cc2Cl)cc(C(F)(F)F)n1	none
COc1ccc(CC(=O)NCc2n[nH]c(=S)n2-c2ccccc2OC)cc1	none
Cc1ccccc1NC(=O)CSc1ccncc1	none (no result: L major viab, PMI act satM6P, WT yeast gro inh, PMI act)
Cc1cccc(N(C(=O)CCC(=O)Nc2nccs2)C(C(=O)NC(C)(C)C)c2ccc(O)cc2)c1 (stereo not drawn)	none (no result: Rad51 HR inh)
CCN1C(=O)C(=O)N(CC(=O)Nc2ccccc2Oc2ccccc2)C1=O	none
COc1ccc(N2CCN(C(CNS(C)(=O)=O)c3ccco3)CC2)cc1 (stereo not drawn)	none
CC(NC(=O)c1ccccc1)c1nc2ccccc2n1Cc1ccccc1F (stereo not drawn)	L major viab 53 (no result: Rad51 HR inh)
Cc1ccc(C)c(NS(=O)(=O)c2cc(C(=O)NCc3ccco3)ccc2C)c1	L major viab 99.6
O=C(O)/C=C/C(=O)NC1CCCCCCCCCCC1	none (no result: L major viab, PMI act satM6P, WT yeast gro inh, PMI act)
Cc1ccc(NC(=S)Nc2ccc(OC(F)F)c(Cl)c2)cc1F	WT yeast gro inh 85
O=S(=O)(NCC(c1cccnc1)N1CCN(c2ccc(F)cc2)CC1)c1cc(F)ccc1F (stereo not drawn)	L major viab 95 (no result: PMI act satM6P, PMI act)

Compound activity deposited in PubChem by several laboratories.
